Structures are written as SMILES.

Series [1] is described as follows: Metal chelation assay, UV–vis spectroscopy. Format: physicochemical. To be noted: compound 30 μM, ZnSO4 30 μM, ethanol. In a few lines: (§1)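 Test compound and metal salt (CuSO4, ZnSO4 or FeSO4) mixed in ethanol, both at 30 μM final, and incubated 30 min at room temperature. UV-vis spectra were recorded from 200 to 600 nm for the compound alone, the metal alone and the mixture. Spectra of metal alone and compound alone were subtracted from the mixture spectrum to give the difference spectrum attributed to complex formation.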

For series [2], the target named is Aβ1–42 (Homo sapiens, UniProt P05067). The series is described as follows: Self-induced Aβ1–42 aggregation inhibition. To be noted: for IC50: Aβ1–42 aggregation inhibition IC50, self-induced aggregation; for inhibition at 10 µM: read-out: Aβ1–42 (% inhibition at 10 μM). Format: biochemical.
For series [3], the target named is T1, hMAO-B (Homo sapiens, UniProt P27338).
T1 sequence (P27338 1-520): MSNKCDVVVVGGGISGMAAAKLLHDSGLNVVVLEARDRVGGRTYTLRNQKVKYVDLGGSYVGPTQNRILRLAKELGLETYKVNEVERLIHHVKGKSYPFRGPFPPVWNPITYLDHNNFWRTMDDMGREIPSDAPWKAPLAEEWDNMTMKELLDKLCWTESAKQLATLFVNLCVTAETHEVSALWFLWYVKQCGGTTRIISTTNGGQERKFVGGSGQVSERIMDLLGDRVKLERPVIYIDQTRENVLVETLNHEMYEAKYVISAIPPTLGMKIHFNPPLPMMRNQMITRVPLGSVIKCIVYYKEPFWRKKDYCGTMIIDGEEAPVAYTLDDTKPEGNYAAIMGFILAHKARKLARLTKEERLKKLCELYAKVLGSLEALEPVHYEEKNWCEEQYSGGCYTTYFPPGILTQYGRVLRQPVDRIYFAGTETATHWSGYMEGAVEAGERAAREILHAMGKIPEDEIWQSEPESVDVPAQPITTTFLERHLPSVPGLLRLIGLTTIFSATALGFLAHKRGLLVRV
The series is described as follows: biochemical. Format: biochemical.

The nature of series [4]: Metal chelation assay, UV–vis spectroscopy. Format: physicochemical. To be noted: compound 30 μM, FeSO4 30 μM, ethanol. In a few lines: as §1
Series [5] in a line: In vitro hepatotoxicity MTT assay. To be noted: human.
For series [6], the system named is HepG2 cell line. The experiment in a line: In vitro hepatotoxicity MTT assay. To be noted: ratio of hepatotoxicity IC50 to AChE IC50. (In general: Tetrazolium assays rely on reduction of a dye to a coloured formazan, in cell work by metabolically active cells.)
Series [7] addresses hAChE (Homo sapiens, UniProt P22303). The series is described as follows: In vitro AChE inhibition assay. The format is biochemical. To be noted: for IC50: in vitro AChE inhibition IC50 ± SD, Ellman method, n = 3.
The nature of series [8]: Metal chelation assay, UV–vis spectroscopy. The format is physicochemical. To be noted: compound 30 μM, CuSO4 30 μM, ethanol. In a few lines: as §1
Series [9] has as its target BACE-1 (Homo sapiens, UniProt P56817). The series is described as follows: β-Secretase inhibition assay. Format: biochemical. To be noted: BACE-1 IC50 ± SD.
Series [10] can be described thus: In vitro neurotoxicity MTT assay. Format: cell-based. To be noted: human, SH-SY5Y neuroblastoma cells.
In series [11] the target is hBuChE (Homo sapiens, UniProt P06276). The series is described as follows: In vitro BuChE inhibition assay. Format: biochemical. To be noted: for IC50: BuChE IC50 ± SD, modified Ellman method.
Chain of hBuChE (P06276 29-602): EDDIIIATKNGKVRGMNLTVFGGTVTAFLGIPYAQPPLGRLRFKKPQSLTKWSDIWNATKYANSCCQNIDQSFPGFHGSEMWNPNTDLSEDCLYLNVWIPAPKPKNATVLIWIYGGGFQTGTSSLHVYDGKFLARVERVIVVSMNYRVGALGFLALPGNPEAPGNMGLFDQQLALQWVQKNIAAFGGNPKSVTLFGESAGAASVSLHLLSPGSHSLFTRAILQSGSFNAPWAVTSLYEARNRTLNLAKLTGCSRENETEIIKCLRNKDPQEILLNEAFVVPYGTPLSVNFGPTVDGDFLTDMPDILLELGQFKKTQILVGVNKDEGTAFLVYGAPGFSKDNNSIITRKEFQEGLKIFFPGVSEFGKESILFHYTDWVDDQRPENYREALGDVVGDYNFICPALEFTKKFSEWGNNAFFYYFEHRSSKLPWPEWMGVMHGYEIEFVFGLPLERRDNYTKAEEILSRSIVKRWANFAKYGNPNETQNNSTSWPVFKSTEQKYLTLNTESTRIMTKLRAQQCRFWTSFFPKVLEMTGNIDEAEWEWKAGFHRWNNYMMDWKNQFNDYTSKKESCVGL

Chain of hAChE (P22303 32-614): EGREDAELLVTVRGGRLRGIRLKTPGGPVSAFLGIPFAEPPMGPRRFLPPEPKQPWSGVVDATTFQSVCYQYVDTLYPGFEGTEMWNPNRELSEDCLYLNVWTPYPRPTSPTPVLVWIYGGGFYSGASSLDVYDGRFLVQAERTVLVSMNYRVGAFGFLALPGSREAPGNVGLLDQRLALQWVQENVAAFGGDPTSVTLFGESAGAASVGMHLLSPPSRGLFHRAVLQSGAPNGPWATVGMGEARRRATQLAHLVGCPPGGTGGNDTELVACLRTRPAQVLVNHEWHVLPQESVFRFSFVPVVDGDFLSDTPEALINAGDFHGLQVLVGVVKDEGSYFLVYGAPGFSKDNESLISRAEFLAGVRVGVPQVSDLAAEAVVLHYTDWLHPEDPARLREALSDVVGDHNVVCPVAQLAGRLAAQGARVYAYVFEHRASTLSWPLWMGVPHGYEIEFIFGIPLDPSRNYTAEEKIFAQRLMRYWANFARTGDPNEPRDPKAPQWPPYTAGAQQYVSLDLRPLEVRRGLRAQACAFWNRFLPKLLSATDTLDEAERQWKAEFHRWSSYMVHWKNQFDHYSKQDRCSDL
Chain of Aβ1–42 (P05067 672-713): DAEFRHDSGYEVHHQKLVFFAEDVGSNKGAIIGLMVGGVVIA
Chain of BACE-1 (P56817 46-501): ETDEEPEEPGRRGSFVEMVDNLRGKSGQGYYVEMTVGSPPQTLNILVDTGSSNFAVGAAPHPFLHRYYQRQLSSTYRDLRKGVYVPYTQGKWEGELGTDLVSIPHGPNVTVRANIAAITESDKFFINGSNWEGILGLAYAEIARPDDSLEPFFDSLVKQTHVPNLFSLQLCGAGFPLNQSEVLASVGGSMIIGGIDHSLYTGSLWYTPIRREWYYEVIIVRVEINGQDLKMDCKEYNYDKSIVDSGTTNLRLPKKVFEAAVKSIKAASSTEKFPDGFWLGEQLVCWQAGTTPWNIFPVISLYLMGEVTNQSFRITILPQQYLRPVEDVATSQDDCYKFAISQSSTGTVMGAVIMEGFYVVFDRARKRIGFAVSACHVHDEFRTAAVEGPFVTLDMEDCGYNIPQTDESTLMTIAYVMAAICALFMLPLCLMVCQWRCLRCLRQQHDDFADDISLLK

As for `COc1ccc(S(=O)(=O)Oc2ccc3c(c2)Oc2nc4c(c(N)c2C3c2cccc(OC)c2)CCCC4)cc1` (stereo not shown) [4g, 11-Amino-12-(3-methoxyphenyl)-7,9,10,12-tetrahydro-8H-chromeno[2,3-b]quinolin-3-yl-4-methoxybenzenesulfonate], the “UV–vis spectral change on addition of ZnSO4 (metal chelation)” value in series [1] is recorded as “slight hypochromic shift”. For the same compound, the IC50 (commonly the midpoint of a concentration-inhibition curve) worked out at 11700 ± 450 nM in series [2]; 12700 ± 430 nM in series [3]; 300 ± 10 nM in [7]; 1460 ± 68 nM in series [9]; 86000 ± 3810 nM in [10]; 350 ± 21 nM in [11]. In addition, in series [2], the inhibition (in general, the change of the read-out against control, counted positive when it falls) at 10 µM worked out at 43%. Moreover, the “UV–vis spectral change on addition of FeSO4 (metal chelation)” value in [4] was “hyperchromic shifts”. Moreover, the IC50 at 24 h in series [5] turned out to be 126000 ± 5300 nM. Further, the “safety index ratio (SI)” value in series [6] was found to be 417.88. In addition, the “AChE SI (selectivity index) = IC50 of BuChE/IC50 of AChE” value in series [7] was found to be 1.18. Further, the “UV–vis spectral change on addition of CuSO4 (metal chelation)” value in series [8] is recorded as “hyperchromic shifts”. The “BuChE SI (selectivity index) = IC50 of AChE/IC50 of BuChE” value in series [11] was found to be 0.85.
In turn, `COc1cccc(C2c3ccc(OS(=O)(=O)c4ccc(C)cc4)cc3Oc3nc4c(c(N)c32)CCCC4)c1` (stereo not shown) [4l, 11-Amino-12-(3-methoxyphenyl)-7,9,10,12-tetrahydro-8H-chromeno[2,3-b]quinolin-3-yl-4-methylbenzenesulfonate] had a concentration for half-maximal inhibition (IC50) in [7] of 2620 ± 110 nM.
On the same count and under the same terms, in the case of `Cc1ccc(S(=O)(=O)Oc2ccc3c(c2)Oc2nc4c(c(N)c2C3c2cccc([N+](=O)[O-])c2)CCCC4)cc1` (stereo not shown) [4m, 11-Amino-12-(3-nitrophenyl)-7,9,10,12-tetrahydro-8H-chromeno[2,3-b]quinolin-3-yl-4-methylbenzenesulfonate] it was 11100 ± 480 nM; in that of `COc1ccccc1C1c2ccc(OS(=O)(=O)c3ccc(C)cc3)cc2Oc2nc3c(c(N)c21)CCCC3` (stereo not shown) [4o, 11-Amino-12-(2-methoxyphenyl)-7,9,10,12-tetrahydro-8H-chromeno[2,3-b]quinolin-3-yl-4-methylbenzenesulfonate], 1030 ± 40 nM.
Same read-out and setting: in the case of `Nc1c2c(nc3c1C(c1cccc(Br)c1)c1ccc(OS(=O)(=O)c4ccccc4)cc1O3)CCCC2` (stereo not shown) [4p, 11-Amino-12-(3-bromophenyl)-7,9,10,12-tetrahydro-8H-chromeno[2,3-b]quinolin-3-yl-benzenesulfonate] it was 1340 ± 70 nM.
Same read-out and setting: in the case of `COc1cccc(C2c3ccc(OS(=O)(=O)c4ccccc4)cc3Oc3nc4c(c(N)c32)CCCC4)c1` (stereo not shown) [4q, 11-Amino-12-(3-methoxyphenyl)-7,9,10,12-tetrahydro-8H-chromeno[2,3-b]quinolin-3-yl-benzenesulfonate] it was 2450 ± 120 nM.
Take `Nc1c2c(nc3c1C(c1cccc([N+](=O)[O-])c1)c1ccc(OS(=O)(=O)c4ccccc4)cc1O3)CCCC2` (stereo not shown) [4r, 11-Amino-12-(3-nitrophenyl)-7,9,10,12-tetrahydro-8H-chromeno[2,3-b]quinolin-3-yl-benzenesulfonate]: the 50% inhibitory concentration (IC50) in [7] was determined as 5500 ± 280 nM.
Take `Nc1c2c(nc3c1C(c1ccc(Cl)c(Cl)c1)c1ccc(OS(=O)(=O)c4ccccc4)cc1O3)CCCC2` (stereo not shown) [4s, 11-Amino-12-(3,4-dichlorophenyl)-7,9,10,12-tetrahydro-8H-chromeno[2,3-b]quinolin-3-yl-benzenesulfonate]: the midpoint of inhibition in [7], the IC50, lay at 9690 ± 490 nM.
On the same count and under the same terms, with `COc1ccccc1C1c2ccc(OS(=O)(=O)c3ccccc3)cc2Oc2nc3c(c(N)c21)CCCC3` (stereo not shown) [4t, 11-Amino-12-(2-methoxyphenyl)-7,9,10,12-tetrahydro-8H-chromeno[2,3-b]quinolin-3-yl-benzenesulfonate] the figure was 24000 ± 1210 nM; with `Nc1c2c(nc3c1C(c1cccc(Br)c1)c1ccc(OCC(=O)c4ccc(Cl)cc4)cc1O3)CCCC2` (stereo not shown) [5a, 2-[11-Amino-12-(3-bromophenyl)-7,9,10,12-tetrahydro-8H-chromeno[2,3-b]quinolin-3-yl]oxy-1-(4-chlorophenyl)ethan-1-one], 990 ± 50 nM.
The same measure, in the same setting: with `COc1cccc(C2c3ccc(OCC(=O)c4ccc(Cl)cc4)cc3Oc3nc4c(c(N)c32)CCCC4)c1` (stereo not shown) [5b, 2-[11-Amino-12-(3-methoxyphenyl)-7,9,10,12-tetrahydro-8H-chromeno[2,3-b]quinolin-3-yl]oxy-1-(4-chlorophenyl)ethan-1-one] the figure was 6010 ± 300 nM.
Consider `Nc1c2c(nc3c1C(c1ccc(Cl)c(Cl)c1)c1ccc(OCC(=O)c4ccc(Cl)cc4)cc1O3)CCCC2` (stereo not shown) [5d, 2-[11-Amino-12-(3,4-dichlorophenyl)-7,9,10,12-tetrahydro-8H-chromeno[2,3-b]quinolin-3-yl]oxy-1-(4-chlorophenyl)ethan-1-one], for which, in series [1], the “UV–vis spectral change on addition of ZnSO4 (metal chelation)” value is listed as “slight hyperchromic shift”. Also, in series [2], the “times more active than curcumin (Aβ aggregation inhibition)” value was determined as 8 fold, half-maximal inhibition (IC50) was put at 740 ± 30 nM and the inhibition at 10 µM came out at 76%. In addition, in [3], the IC50 came out at 2420 ± 80 nM and the “times better than iproniazid (MAO-B inhibition)” value is reported as roughly 3 times. Further, the “UV–vis spectral change on addition of FeSO4 (metal chelation)” value in series [4] is on record as “noticeable optical shift”. In addition, 154000 ± 6200 nM corresponded to half-maximal inhibition in series [5] (IC50 at 24 h). Also, in series [6], the “safety index ratio (SI)” value stood at 611.51. Further, in [7], the “AChE SI (selectivity index) = IC50 of BuChE/IC50 of AChE” value was 0.59 and the IC50 worked out at 250 ± 10 nM. Moreover, the “UV–vis spectral change on addition of CuSO4 (metal chelation)” value in series [8] is “slight hyperchromic shift”. The compound further had an IC50 in series [9] of 440 ± 21 nM. In [10], this compound showed an IC50 of 71100 ± 2800 nM. For the same compound, in series [11], the “BuChE SI (selectivity index) = IC50 of AChE/IC50 of BuChE” value amounted to 1.69, the “fold more active than rivastigmine (BuChE inhibition)” value turned out to be 5 fold and the half-maximal inhibitory concentration (IC50) turned out to be 140 ± 9 nM.
In series [7], `COc1ccccc1C1c2ccc(OCC(=O)c3ccc(Cl)cc3)cc2Oc2nc3c(c(N)c21)CCCC3` (stereo not shown) [5e, 2-[11-Amino-12-(2-methoxyphenyl)-7,9,10,12-tetrahydro-8H-chromeno[2,3-b]quinolin-3-yl]oxy-1-(4-chlorophenyl)ethan-1-one] gave a half-inhibitory concentration (IC50) of 750 ± 40 nM.
On the same count and under the same terms, with `Nc1c2c(nc3c1C(c1cccc(Br)c1)c1ccc(OCC(=O)c4ccccc4)cc1O3)CCCC2` (stereo not shown) [5f, 2-[11-Amino-12-(3-bromophenyl)-7,9,10,12-tetrahydro-8H-chromeno[2,3-b]quinolin-3-yl]oxy-1-phenylethan-1-one] the figure was 1140 ± 54 nM; with `COc1cccc(C2c3ccc(OCC(=O)c4ccccc4)cc3Oc3nc4c(c(N)c32)CCCC4)c1` (stereo not shown) [5g, 2-[11-Amino-12-(3-methoxyphenyl)-7,9,10,12-tetrahydro-8H-chromeno[2,3-b]quinolin-3-yl]oxy-1-phenylethan-1-one], 31000 ± 1470 nM; with `Nc1c2c(nc3c1C(c1cccc([N+](=O)[O-])c1)c1ccc(OCC(=O)c4ccccc4)cc1O3)CCCC2` (stereo not shown) [5h, 2-[11-Amino-12-(3-nitrophenyl)-7,9,10,12-tetrahydro-8H-chromeno[2,3-b]quinolin-3-yl]oxy-1-phenylethan-1-one], 10200 ± 480 nM.
In turn, `COc1ccccc1C1c2ccc(OCC(=O)c3ccccc3)cc2Oc2nc3c(c(N)c21)CCCC3` (stereo not shown) [5j, 2-[11-Amino-12-(2-methoxyphenyl)-7,9,10,12-tetrahydro-8H-chromeno[2,3-b]quinolin-3-yl]oxy-1-phenylethan-1-one] had a 50% inhibitory concentration (IC50) in series [7] of 2480 ± 120 nM.
With `COc1cc(/C=C/C(=O)CC(=O)/C=C/c2ccc(O)c(OC)c2)ccc1O` [Curcumin, reference compound], the inhibition at 10 µM in series [2] stood at 44%.
`COc1cccc2c1C(=O)c1c(O)c3c(c(O)c1C2=O)C[C@@](O)(C(=O)CO)C[C@@H]3O[C@H]1C[C@H](N)[C@H](O)[C@H](C)O1` [Doxorubicin, reference compound]: the concentration for half-maximal inhibition (IC50) at 24 h in [5] was determined as 4500 ± 200 nM.
On the same count and under the same terms, with `Nc1c2c(nc3ccccc13)CCCC2` [Tacrine, reference compound] the figure was 17500 ± 1100 nM.

These data come from PMC10373466 (ACS Omega, 2023).
